Measured values of several laboratories.
Protocols differ between the studies behind these lines.
Target: Serine/threonine-protein kinase 25 (STK25, Homo sapiens, UniProt O00506)

Structure (SMILES)	effect on	action	technique	concentration	measurement	result
O=C(NCc1ncc(C(F)(F)F)cc1Cl)c1ccc2c(c1)C1(CCS(=O)(=O)CC1)[C@H](C1CC1)N2S(=O)(=O)c1ccc(F)cc1	cell-free assay		competition with immobilised ligand	1 µM	remaining binding	100%
CN1CCC2(CC1)NC(=O)c1c(c3ccc(Cl)c(Cl)c3n1C)C2C#N (racemic)	thermal stability		DSF	10 µM	ΔTm	0.3 °C
C#Cc1cccc(Nc2ncnc3cc(OCCOC)c(OCCOC)cc23)c1	cell-free assay			0.5 µM	remaining signal	99.4%
COc1ccc2c(O[C@@H]3C[C@H]4C(=O)N[C@]5(C(=O)O)CC5/C=C\CCCCC[C@H](NC(=O)OC5CCCC5)C(=O)N4C3)cc(-c3csc(NC(=O)C(C)C)n3)nc2c1C (some centres unmarked)	cell-free assay		competition with immobilised ligand	1 µM	remaining binding	100%
O=C(Nc1cnn(-c2csc(C(=O)NC3COC3)c2)c1)Nc1ccccc1Cl	enzyme activity	inhibitor		5 µM	remaining activity	106%
Cn1c2c(Cl)c(Cl)ccc2c2cc[nH]c(=O)c21	thermal stability		DSF	10 µM	ΔTm	0.5 °C
O=C(Nc1cnc(Oc2ccc(F)cc2)nc1)N1CCc2ncccc2[C@@H]1c1ccc(F)cc1	cell-free assay		competition with immobilised ligand	1 µM	remaining binding	82%
COc1cc2ncnc(Nc3ccc(F)c(Cl)c3)c2cc1OCCCN1CCOCC1	cell-free assay			0.5 µM	remaining signal	97.4%
COc1cc(Cl)c(C(=O)N[C@@H](CN[C@H]2CC[C@@H](N)CC2)Cc2ccc(C#N)cc2)cc1-c1ccc(CN[C@H](C)c2ccc(C)cc2)o1	enzyme activity	inhibitor		1 µM	remaining activity	104%
COc1cc2ncnc(Nc3ccc(Oc4ccccc4)c(C)c3C)c2cc1OC	enzyme activity	inhibitor		1 µM	inhibition	8%
Cc1ccc(C(=O)Nc2ccc(CN3CCN(C)CC3)c(C(F)(F)F)c2)cc1C#Cc1cnc2cccnn12	enzyme activity	inhibitor		23.5 nM	remaining activity	98%
CO[C@@H](C)c1c(Nc2ccc([C@H](N(C)C(=O)C3CCS(=O)(=O)CC3)C(F)(F)F)cc2)cnc2cc(Cl)nn12	cell-free assay		competition with immobilised ligand	1 µM	remaining binding	87%
Cc1cnc(NC2CCOCC2)nc1-n1cnc(C(=O)NC(CN)c2cc(F)cc(Cl)c2)c1 (centres unmarked)	enzyme activity	inhibitor	radiometric	1 µM	remaining activity	71%
CC1CCCN1c1nccc(-c2cnn3ncccc23)n1 (centres unmarked)	binding			1 µM	remaining binding	100%
CC(C)(O)[C@H]1CC[C@H](Nc2ccc3ncc(-c4cccc(C(F)(F)F)c4)n3n2)CC1	enzyme activity	inhibitor		1 µM	remaining activity	87%
O=C1Nc2ccc(Cl)cc2C1=Cc1cc(Cl)c(O)c(Cl)c1	cell-free assay			0.5 µM	remaining signal	94%
CC1=C(C#N)C(c2ccc3c(c2)c(NC(=O)c2ccccc2C)nn3C)C(C#N)=C(C)N1	cell-free assay		competition with immobilised ligand	1 µM	remaining binding	100%
Cn1c2c(c3ccc(Cl)c(Cl)c31)C(C#N)C(C)(C)NC2=O (centres unmarked)	thermal stability		DSF	10 µM	ΔTm	1.2 °C
CCN(CC)CCNC(=O)c1c(C)[nH]c(/C=C2\C(=O)Nc3ccc(F)cc32)c1C	cell-free assay			0.5 µM	remaining signal	76.1%
COc1cccc2c(NCc3ccccc3)nc(-n3c(N)nc4ccccc43)nc12	target engagement in cells	inhibitor	chemoproteomics	20 mM	inhibition	3.5%
O=C(Nc1ccc(Oc2ccc(F)cc2)cc1)N1CCc2ncccc2[C@H]1c1ccc(F)cc1	cell-free assay		competition with immobilised ligand	1 µM	remaining binding	100%
COc1cc(-c2cc(-c3ccc(N4CCNCC4)cc3)cnc2C)cc(OC)c1OC	enzyme activity	inhibitor		0.1 µM	inhibition	1%
CS(=O)(=O)N1CCCC(NC(=O)[C@H](CCC2CCCCC2)NC(=O)c2ccc(CNC(=O)c3cnc4ccccn34)cc2)C1 (some centres unmarked)	cell-free assay		competition with immobilised ligand	0.1 µM	remaining binding	100%
c1ccc(CNc2nc(N3CCOc4ccccc43)nc3c2CCCC3)cc1	target engagement in cells	inhibitor	chemoproteomics	20 mM	inhibition	34.6%
CC(C)(C)c1nc2c(s1)c1nc(N)ncc1c1ccc(NS(=O)(=O)c3c(F)cccc3F)c(F)c12	enzyme activity	inhibitor	radiometric	1 µM	remaining activity	57%
COc1cc(-c2cn(C3CCc4ccccc4N(CC(F)(F)F)C3=O)nn2)ccc1-n1ccc(C)n1 (centres unmarked)	cell-free assay		competition with immobilised ligand	1 µM	remaining binding	100%
